Rows were chosen to be rich in hits. Some 2.7% of all compounds tested hit in one or more screens of this group.
NR2E3 ag-1 – activates human photoreceptor nuclear receptor NR2E3. GST-NR2E3/biotin-RetCOR TR-FRET, 1536-well. inhibition of corepressor binding, % at 4.78 µM. 320,000 tested, 0.12% active. AID 2300;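 active = percent inhibition above the cutoff of mean plus 3 SD of all tested compounds, set per screening campaign, cut at about 20% in these data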;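 also: 0% = DMSO wells and 100% = biotin wells as full block of FRET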
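Test system: GST-NR2E3 and biotin-RetCOR proteins | Quantity: 1.35 nM GST-tagged NR2E3 final | Medium: Tris pH 7.5 | Also added: 7 nM biotin-RetCOR | Dosing: Compound at 4.8 µM, single dose | Timing: 5 h at 4 °C | Detection: Time-resolved FRET | Read-out basis: Percent inhibition | Benchmarks: Biotin wells as high control, 0.6% DMSO wells as low control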
MC4R antag cAMP – human MC4R antagonism in cAMP assay; P32245; MC4R-expressing cells, MTII-stimulated cAMP, LANCE TR-FRET; inhibition, % at 6.5 µM; 360,000 tested, 0.48% active;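 active = inhibition above its plate's cutoff, the mean of tested wells on that plate plus 3 SD, cut at about 29% in these data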;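 also: 0% = Melanotan II alone and 100% = Melanotan II plus saturating MCL0020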
Target sequence (P32245 whole entry, looked up): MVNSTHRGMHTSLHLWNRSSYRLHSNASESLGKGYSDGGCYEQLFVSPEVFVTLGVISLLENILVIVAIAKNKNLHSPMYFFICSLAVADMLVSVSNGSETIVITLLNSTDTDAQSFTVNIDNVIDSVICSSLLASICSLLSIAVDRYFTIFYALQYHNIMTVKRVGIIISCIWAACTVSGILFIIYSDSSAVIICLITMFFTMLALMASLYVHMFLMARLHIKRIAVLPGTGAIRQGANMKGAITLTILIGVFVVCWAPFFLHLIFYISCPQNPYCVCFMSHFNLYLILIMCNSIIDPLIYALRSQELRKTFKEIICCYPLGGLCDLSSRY
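Material: human MC4R-expressing U2OS cells. Probe or stimulus: Melanotan II challenge. Dosing: 6.5 µM single dose. Times: 30-min compound, 1-h challenge, 1-h detection, room temperature. Technique: TR-FRET with Eu-cAMP and labeled anti-cAMP, 671 nm. Replication: singlicate.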
MC4R ag barr – agonists of human melanocortin 4 receptor (MC4R) beta-arrestin. P32245. U2OS MC4R beta-arrestin complementation, luminescence; percent of melanotan II response, DMSO zero. activation, % at 8.9 µM. 360,000 tested, 0.98% active. AID 540308;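 active = activation above a per-plate cutoff, the mean activation of sample wells on that plate plus 3 SD, cut at about 8% in these data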
Rev-erbA mod – Rev-erb alpha (human) modulation; P20393; Rev-erbα–FITC-DNA binding, fluorescence polarization, 90 min; activity, % at 10 µM; 370,000 tested, 0.79% active; AID 1259318;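 active = activity above about 14%, limit read from the data; passing the limit was not always enough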;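 also: 0% = DMSO wells with 35 nM protein and 100% = DMSO wells with 750 nM protein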
PG9 binder – PG9 antibody binding by small molecule. TR-FRET gp120-PG9 antibody binding. inhibition, % at 6.7 µM. 360,000 tested, 0.43% active. AID 624416; in the data active = inhibition above about 8.5%
NR2E3 ag-2 – activates human NR2E3 receptor. Q9Y5X4. CHO-S Gal4-NCOR/VP16-NR2E3 two-hybrid, luciferase. inhibition of corepressor binding, % at 3.98 µM. 360,000 tested, 0.35% active. AID 602229;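 active = inhibition above the mean of all tested compounds plus 3 SD, cut at about 70% in these data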;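 also: 0% = DMSO with NR2E3 transfected cells and 100% = cells lacking NR2E3 construct; higher means lower luciferase signal from less NR2E3 corepressor binding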
NR2E3 ag conf – confirmation of human NR2E3 agonists | shares compounds with NR2E3 ag-2 | CHO-S mammalian two-hybrid NR2E3-NCOR, luciferase luminescence | inhibition, % at 3.98 µM | 2,300 tested, 51% active | AID 624378;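 active = average inhibition above a cutoff equal to the mean inhibition of all tested compounds plus one SD, cut at about 70% in these data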;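 also: 0% = DMSO in NR2E3 cells and 100% = DMSO in cells lacking NR2E3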
VP16 counter – reduces GAL4-VP16 reporter signal in NR2E3 counterscreen. shares compounds with NR2E3 ag-2. CHO-S GAL4-VP16 luciferase reporter, luminescence. inhibition, % at 3.98 µM. 2,300 tested, 29% active;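 active = mean inhibition above a cutoff equal to the average over all tested compounds plus one standard deviation, cut at about 70% in these data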;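 also: luciferase from a UAS reporter driven by GAL4-VP16 transactivation; 0% = DMSO with VP16-transfected cells and 100% = DMSO with cells lacking VP16; higher means less reporter light so more repression of VP16 activity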
An asterisk follows results filed as active; . = not tested or not shown.

SMILES	NR2E3 ag-1	MC4R antag cAMP	MC4R ag barr	Rev-erbA mod	PG9 binder	NR2E3 ag-2	NR2E3 ag conf	VP16 counter
S=C(Nc1ccc(Br)cc1)Nc1ccc2c(c1)OCCO2	1.9	0.4	-0.2	-4.9	-0.5	50.0	-85.2	-78.8
CCOC(=O)c1cc(C#N)c(N2CCN(C(=O)c3cccc(C(F)(F)F)c3)CC2)nc1C(F)(F)F	1.5	9.6	-0.1	-0.5	0.6	49.9	25.1	40.0
Cc1c(NC(=O)CSc2ccc(Cl)cc2)cccc1-c1nc2cc(Cl)ccc2o1	-2.0	4.2	0.1	4.0	-0.3	-46.8	.	.
Cc1ccc(Sc2ccc(C(=O)N3CCOCC3)cc2[N+](=O)[O-])cc1	-0.2	6.2	-1.5	-1.1	0.2	-1.9	.	.
Cc1ccc(O)c(C2=Nc3ccccc3N=C(c3ccc([N+](=O)[O-])cc3)C2)c1	-0.2	-6.1	-0.5	2.9	-1.0	-18.9	.	.
CCOc1cc(S(=O)(=O)N2CC=C(c3ccc(F)cc3)CC2)c(OCC)cc1-n1cnnn1	-0.8	3.9	-1.3	4.2	0.5	-4.5	.	.
O=C(NCc1cccnc1)/C(=C\c1ccc(-c2ccc(Br)cc2)o1)S(=O)(=O)c1ccccc1	3.7	5.1	-3.8	0.9	0.6	93.4*	43.2	11.0
CC(=O)c1cn(CCOc2cc(C)ccc2C)c2ccccc12	8.9	5.4	-0.6	7.3	4.5	90.3*	93.4*	83.3*
CCC(Sc1nc2n[nH]c(C)c2c(=N)n1-c1cccc(Cl)c1)C(=O)NCCOC (centres undefined)	2.8	5.8	-1.7	-3.9	-0.2	3.8	.	.
O=[N+]([O-])c1cc(/C=N/NC(=S)Nc2ccccc2Cl)ccc1Cl	-3.3	-10.8	-1.5	2.4	0.6	-25.1	.	.
Cc1ccc(-n2nc3c(=O)n(C(C)C(=O)NCCC4=CCCCC4)nc(C)c3c2C)cc1 (centres undefined)	-1.6	-2.2	-2.4	1.9	-0.2	51.3	11.7	40.6
CCCCCc1ccc(CC(=O)Nn2c(C)nc3ccccc3c2=O)cc1	0.4	3.6	2.0	-2.1	-1.3	63.6	75.8*	70.0
COc1ccc2[nH]cc(CCNC(=S)NCCc3ccccc3)c2c1	0.3	17.2	3.8	-4.3	-1.1	-1.1	.	.
COC(=O)c1cccc(NC(=O)CSc2nnc(COc3cccc(C)c3)n2C)c1	-0.5	3.8	-0.5	4.1	-0.4	-3.0	.	.
COc1ccc(C=NNC(=S)NC23CC4CC(CC(C4)C2)C3)cc1OC	.	3.2	-3.0	2.5	-0.8	64.4	2.4	12.4
Cc1ccc(C(=O)Nc2nc(-c3ccccn3)cs2)s1	4.5	1.1	-2.8	2.4	-2.9	50.8	-8.0	-39.5
O=C(c1ccncc1)N1CCN(c2cc(-c3ccccc3)nc3cc(-c4cccc(Cl)c4)nn23)CC1	.	7.4	-0.7	-1.3	-0.3	-13.2	.	.
O=C(Nc1ccc(S(=O)(=O)N2CCN(Cc3ccccc3)CC2)cc1)c1cnccn1	3.2	2.5	0.3	0.9	-2.0	61.0	86.0*	71.3*
COc1ccccc1CNC(=O)c1oc2ccc(S(=O)(=O)N3CCOCC3)cc2c1C	4.5	4.3	-0.3	-0.5	0.6	18.9	.	.
COc1ccc(CNC(=O)c2cccc3c(-c4ccc(F)c(F)c4)coc23)cc1OC	.	3.0	-0.5	.	.	60.7	79.5*	47.6
COc1ccc(C)cc1NC(=O)CSc1nc2scc(C)c2c(=O)[nH]1	0.2	0.7	-2.6	2.0	2.9	83.9*	43.5	22.7
Cc1ccc(S(=O)(=O)Nc2cccc3cccnc23)c([N+](=O)[O-])c1	1.1	-1.9	-6.4	5.7	0.5	75.5*	54.6	22.4
CCC(=O)c1ccc(N2CCN(C(=O)c3cc([N+](=O)[O-])ccc3N3CCN(C)CC3)CC2)c(F)c1	0.8	20.4	2.4	0.3	0.4	-5.2	.	.
CN1CCc2c(c3c(n2C)CCN(C)C3c2ccc(F)cc2)C1c1ccc(F)cc1 (centres undefined)	-0.8	-6.8	-0.7	2.1	0.7	15.7	.	.
COc1cnc(-c2ccccn2)nc1Sc1c(Cl)cccc1Cl	0.6	-4.8	1.0	11.8	-3.0	90.9*	23.6	3.2
